The source made the active and inactive calls. The rule behind the calls is not given here.
Molecular target: T1, Toll-like receptor 8 (Homo sapiens) (UniProt Q9NR97)
T1 sequence (whole entry): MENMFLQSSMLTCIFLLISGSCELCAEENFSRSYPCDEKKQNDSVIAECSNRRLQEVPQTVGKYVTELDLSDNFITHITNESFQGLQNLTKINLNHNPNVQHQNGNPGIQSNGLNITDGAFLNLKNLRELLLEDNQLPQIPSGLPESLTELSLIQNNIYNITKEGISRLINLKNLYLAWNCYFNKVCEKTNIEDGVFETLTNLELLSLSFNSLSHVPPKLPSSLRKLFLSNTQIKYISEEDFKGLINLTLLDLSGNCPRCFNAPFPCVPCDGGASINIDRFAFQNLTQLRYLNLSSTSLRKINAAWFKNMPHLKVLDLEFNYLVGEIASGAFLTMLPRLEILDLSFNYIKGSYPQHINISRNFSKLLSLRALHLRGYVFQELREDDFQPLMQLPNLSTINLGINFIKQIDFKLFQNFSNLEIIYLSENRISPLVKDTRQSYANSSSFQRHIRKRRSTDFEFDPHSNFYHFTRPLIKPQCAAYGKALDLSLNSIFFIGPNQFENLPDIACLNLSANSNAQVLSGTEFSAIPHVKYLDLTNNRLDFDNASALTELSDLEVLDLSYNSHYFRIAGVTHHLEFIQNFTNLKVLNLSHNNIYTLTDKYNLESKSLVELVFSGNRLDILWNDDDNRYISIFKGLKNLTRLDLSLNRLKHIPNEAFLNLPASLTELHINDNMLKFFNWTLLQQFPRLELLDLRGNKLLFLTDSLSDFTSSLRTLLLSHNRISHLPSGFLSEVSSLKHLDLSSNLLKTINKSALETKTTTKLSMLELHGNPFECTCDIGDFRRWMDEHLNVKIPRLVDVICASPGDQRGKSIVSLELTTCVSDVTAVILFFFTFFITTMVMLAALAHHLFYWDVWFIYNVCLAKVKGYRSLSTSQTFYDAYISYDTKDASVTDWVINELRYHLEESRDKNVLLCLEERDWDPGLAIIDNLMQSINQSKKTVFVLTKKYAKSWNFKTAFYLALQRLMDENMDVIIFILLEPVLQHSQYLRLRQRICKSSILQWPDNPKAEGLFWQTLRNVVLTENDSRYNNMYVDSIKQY
Assay: Agonist activity at TLR8 in GM-CSF induced human MDM cells assessed as increase in IL-6 release at 80 to 2000 nM measured after 6 hrs
Format: cell-based
Conditions: filed as agonist, dose 80-2000 nM

SMILES	Activity
CCCN(CCC)C(=O)C1=Cc2ccc(-c3ccc(C(=O)N4CCCC4)cc3)cc2N=C(N)C1	Active

Molecular target: T2, Toll-like receptor 7 (Homo sapiens, UniProt Q9NYK1)
T2 sequence (Q9NYK1 whole entry): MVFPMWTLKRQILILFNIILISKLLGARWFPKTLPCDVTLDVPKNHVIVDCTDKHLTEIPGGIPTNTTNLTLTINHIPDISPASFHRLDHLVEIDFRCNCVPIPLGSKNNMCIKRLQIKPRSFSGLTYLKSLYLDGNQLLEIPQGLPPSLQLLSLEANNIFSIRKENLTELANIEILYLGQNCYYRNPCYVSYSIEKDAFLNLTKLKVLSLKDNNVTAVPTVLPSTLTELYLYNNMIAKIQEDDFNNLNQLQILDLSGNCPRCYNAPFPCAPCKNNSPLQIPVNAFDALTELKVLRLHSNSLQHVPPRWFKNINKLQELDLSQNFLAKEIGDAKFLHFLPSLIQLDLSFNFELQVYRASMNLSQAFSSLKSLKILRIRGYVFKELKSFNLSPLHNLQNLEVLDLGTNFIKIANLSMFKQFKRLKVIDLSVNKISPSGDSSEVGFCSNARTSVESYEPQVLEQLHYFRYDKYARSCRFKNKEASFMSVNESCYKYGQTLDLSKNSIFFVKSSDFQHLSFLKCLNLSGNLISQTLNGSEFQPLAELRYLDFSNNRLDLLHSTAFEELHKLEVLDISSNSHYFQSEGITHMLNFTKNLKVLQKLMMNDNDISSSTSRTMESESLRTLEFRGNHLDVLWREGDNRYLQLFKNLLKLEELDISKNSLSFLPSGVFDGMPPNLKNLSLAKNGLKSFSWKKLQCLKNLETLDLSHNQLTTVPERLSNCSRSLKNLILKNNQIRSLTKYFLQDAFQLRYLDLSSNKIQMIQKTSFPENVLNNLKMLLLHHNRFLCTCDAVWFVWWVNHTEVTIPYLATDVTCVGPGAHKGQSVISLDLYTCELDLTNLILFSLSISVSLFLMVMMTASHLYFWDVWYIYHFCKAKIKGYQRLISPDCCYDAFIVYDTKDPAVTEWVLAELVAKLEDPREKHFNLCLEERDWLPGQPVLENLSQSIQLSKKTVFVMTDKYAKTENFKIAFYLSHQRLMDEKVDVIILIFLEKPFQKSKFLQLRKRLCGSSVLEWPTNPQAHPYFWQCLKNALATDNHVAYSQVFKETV
Assay: Agonist activity at TLR7 in human Ramos-blue cells assessed as increase in NFkappaB activation incubated for 72 hrs by quanti-blue/SEAP reporter gene based assay
Format: cell-based
Conditions: not given

SMILES	EC50 [µM]
CCCCc1nc2c(N)nc3ccccc3c2n1Cc1ccc(N)cc1	0.069
CCCCc1nc2c(N)nc3ccccc3c2n1Cc1ccc(OC)cc1	0.232

Molecular target: T1, Toll-like receptor 8 (Homo sapiens)
Assay: Agonist activity at TLR8 in GM-CSF induced human MDM cells assessed as increase in TNFalpha release at 80 to 2000 nM measured after 6 hrs
Format: cell-based
Conditions: filed as agonist, dose 80-2000 nM

SMILES	Activity
CCCN(CCC)C(=O)C1=Cc2ccc(-c3ccc(C(=O)N4CCCC4)cc3)cc2N=C(N)C1	Active

Tested on: not listed separately
Assay: Apparent permeability of the compound at 200 uM incubated for 5 hrs by PAMPA assay
Format: ADME
Conditions: not given
In short: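 PAMPA using an artificial lipid/oil/lipid trilayer membrane separating donor and acceptor wells. Compound was quantified by absorbance at 280 nm, or at 320 nm for some compounds. Runs were in triplicate, and the reported values are averages of three experiments.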

SMILES	Papp at 5 h, 200 µM [×10⁻⁶ cm/s]
CCCCc1nc2c(N)nc3ccccc3c2n1Cc1cccc(OC)c1	2.5
CCCCOC(=O)Cc1ccc(Cn2c(CCCC)nc3c(N)nc4ccccc4c32)cc1	14.2
CCCCc1nc2c(N)nc3ccccc3c2n1Cc1ccc(NC(C)=O)cc1	3.45
CCCCc1nc2c(N)nc3ccccc3c2n1Cc1cccc(O)c1	0.98
CCCCc1nc2c(N)nc3ccccc3c2n1Cc1ccc(NC(=O)CCCCCNC(=O)OC(C)(C)C)cc1	1.91
CCCCc1nc2c(N)nc3ccccc3c2n1Cc1ccc(NC(=O)CCN)cc1	0.131
CCCCc1nc2c(N)nc3ccccc3c2n1Cc1cccc(N)c1	5.26
CCCCc1nc2c(N)nc3ccccc3c2n1Cc1ccc(NC(=O)CCNC(=O)OC(C)(C)C)cc1	0.434
CCCCc1nc2c(N)nc3ccccc3c2n1Cc1ccc(NC(=O)CCCNC(=O)OC(C)(C)C)cc1	1.33
CCCCc1nc2c(N)nc3ccccc3c2n1Cc1ccc(NC(=O)CCCN)cc1	0.159
CCCCc1nc2c(N)nc3ccccc3c2n1Cc1ccc(NC(=O)CCCCCN)cc1	0.436
CCCCc1nc2c(N)nc3ccccc3c2n1Cc1ccc(N)cc1	8.51
CCCCc1nc2c(N)nc3ccccc3c2n1Cc1ccc(OC)cc1	4.01
CCCCc1nc2c(N)nc3ccccc3c2n1Cc1cccc(NC(=O)OC(C)(C)C)c1	1.24
CCCCc1nc2c(N)nc3ccccc3c2n1Cc1ccc(O)cc1	3.06
CCOCc1nc2c(N)nc3ccccc3c2n1CC(C)(C)O [RESIQUIMOD]	5.3
CCCCC(=O)Nc1ccc(Cn2c(CCCC)nc3c(N)nc4ccccc4c32)cc1	1.59
CCCCc1nc2c(N)nc3ccccc3c2n1Cc1ccc(NC(=O)CCCCNC(=O)OC(C)(C)C)cc1	1.95
CCCCc1nc2c(N)nc3ccccc3c2n1Cc1ccc(NC(=O)CN)cc1	0.834
CCCCc1nc2c(N)nc3ccccc3c2n1Cc1ccc(NC(=O)CNC(=O)OC(C)(C)C)cc1	4.48
CCCCc1nc2c(N)nc3ccccc3c2n1Cc1ccc(NC(=O)CCCCN)cc1	0.838
CCCCc1nc2c(N)nc3ccccc3c2n1Cc1ccc(NC(=O)OCC)cc1	8.78
CCCCc1nc2c(N)nc3ccccc3c2n1Cc1ccc(NC(=O)OC(C)C)cc1	5.12

Source: ChEMBL document CHEMBL5365545, “Synthesis and Optimization of 1-Substituted Imidazo[4,5-c]quinoline TLR7 Agonists” (ACS Med Chem Lett, 2023)
